Assay [1] addresses T1, D(2) dopamine receptor (Mus musculus, UniProt P61168). Briefly: The compound was tested in vitro for its binding affinity towards Dopamine receptor D2.
The target in assay [2] is Sigma non-opioid intracellular receptor 1 (Mus musculus, UniProt O55242). Nature of the assay: In vitro binding affinity for the mouse sigma opioid receptor.
For assay [3], the species on record is Mus musculus. Nature of the assay: Oral potency tested by using anti-mescaline test. The assay is classed as functional. The method, boiled down:
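Mice; mescaline was given to evoke hallucinogen-type behaviour, and the test compound was dosed orally to antagonise it. Potency is the ED50 in mg/kg po. Some ED50s are the average of three measurements.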

In assay [4] the target is T2, Serotonin 2 (5-HT2) receptor (Mus musculus, UniProt Q02152+P34968+P35363). Briefly: The compound was tested in vitro for its binding affinity towards 5-hydroxytryptamine 2 receptor. It is filed as protein assay.
The target of assay [5] is T2, Serotonin 2 (5-HT2) receptor. Briefly: In vitro binding affinity for serotonin 5-hydroxytryptamine (5-HT) 2 receptors. It is filed as protein assay.
The species named for assay [6] is Mus musculus. Nature of the assay: (§1) Oral potency by using Anti aggression test. It is filed as functional. The method, boiled down:
(§2)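 Mice were held in prolonged isolation, then exposed to intruders. The aggressive response was scored after oral dosing of the test compound. Potency is the ED50 in mg/kg po.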

For assay [7], the species on record is Mus musculus. Briefly: Oral potency tested using apomorphine induced climbing test. It is filed as functional.
In assay [8] the target is T1, D(2) dopamine receptor. Nature of the assay: In vitro binding affinity towards dopamine receptor D2.
Assay [9] can be described thus: as §1. It is filed as functional. The method, boiled down: as §2
The next assay addresses D(1A) dopamine receptor (Mus musculus, UniProt Q61616). Nature of the assay: The compound was tested in vitro for its binding affinity towards dopamine receptor D1.
For assay [10], the species on record is Rattus norvegicus. Briefly: Oral potency tested using 5HTP induced head twitch test. It is filed as functional.
The species entered for assay [11] is Rattus norvegicus. Nature of the assay: The compound was tested for blocking the rotation induced by (+)-SKF 10047 in brain-lesioned rats. The assay is classed as functional. The method, boiled down: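 Rats with brain lesions were challenged with (+)-SKF 10047 to induce rotation. The test compound was given orally to block rotation. Reported as the ED50 in mg/kg po.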

Assay [12] is filed under the species Mus musculus. Briefly: Oral potency by using Anti aggression test.

T1 sequence (P61168 whole entry): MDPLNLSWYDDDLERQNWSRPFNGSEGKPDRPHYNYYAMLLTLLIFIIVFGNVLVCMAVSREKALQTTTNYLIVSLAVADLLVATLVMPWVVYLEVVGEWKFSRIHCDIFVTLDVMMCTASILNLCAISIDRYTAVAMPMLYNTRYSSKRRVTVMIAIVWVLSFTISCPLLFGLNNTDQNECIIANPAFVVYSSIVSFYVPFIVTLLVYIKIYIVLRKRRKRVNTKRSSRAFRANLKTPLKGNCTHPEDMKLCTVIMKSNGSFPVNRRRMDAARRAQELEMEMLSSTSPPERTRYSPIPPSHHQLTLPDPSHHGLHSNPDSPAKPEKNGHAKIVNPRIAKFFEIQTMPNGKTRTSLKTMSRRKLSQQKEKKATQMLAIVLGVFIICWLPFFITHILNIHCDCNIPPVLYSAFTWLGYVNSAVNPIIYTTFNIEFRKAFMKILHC
Chain of Sigma non-opioid intracellular receptor 1 (O55242 whole entry): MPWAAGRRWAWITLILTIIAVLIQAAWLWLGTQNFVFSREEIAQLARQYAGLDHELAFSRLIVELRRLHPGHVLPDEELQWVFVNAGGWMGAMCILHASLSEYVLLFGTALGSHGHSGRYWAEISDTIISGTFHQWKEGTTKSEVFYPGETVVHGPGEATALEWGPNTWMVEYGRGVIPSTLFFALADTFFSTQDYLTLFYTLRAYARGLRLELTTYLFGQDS
Chain of D(1A) dopamine receptor (Q61616 whole entry): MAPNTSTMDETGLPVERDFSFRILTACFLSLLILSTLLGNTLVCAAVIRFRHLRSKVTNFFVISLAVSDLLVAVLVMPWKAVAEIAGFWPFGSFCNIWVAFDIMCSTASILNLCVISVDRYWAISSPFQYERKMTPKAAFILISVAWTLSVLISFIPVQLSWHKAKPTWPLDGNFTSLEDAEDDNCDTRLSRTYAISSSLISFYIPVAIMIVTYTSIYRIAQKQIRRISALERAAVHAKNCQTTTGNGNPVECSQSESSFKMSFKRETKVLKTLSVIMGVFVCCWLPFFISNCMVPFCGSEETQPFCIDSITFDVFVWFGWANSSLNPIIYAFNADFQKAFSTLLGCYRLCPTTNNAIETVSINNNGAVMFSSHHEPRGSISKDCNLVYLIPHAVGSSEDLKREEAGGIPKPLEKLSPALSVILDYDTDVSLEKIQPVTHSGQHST

In the case of `Fc1ccc(SCC2CCN(CCC3CC3)CC2)cc1`, the 50% inhibitory concentration (IC50) at D(2) dopamine receptor [1] amounted to 1.7 µM. The inhibitory constant (Ki) in assay [2] was determined as 0.005 µM; in [4], 0.053 µM. Besides, the ED50 in the assay listed under Mus musculus [3] is greater than 10 mg/kg.

As for `CC(C)(C)c1ccc(OCC2CCN(CC3CC3)CC2)cc1`, the Ki in [5] was greater than 1 µM; in assay [2] it was 0.014 µM. Further, the ED50 in the assay listed under Mus musculus [6] is greater than 30 mg/kg; in the assay filed under Mus musculus [7] it was greater than 30 mg/kg; in the assay filed under Mus musculus [3] it was less than 30 mg/kg. At D(2) dopamine receptor [8], this compound showed an IC50 of 3.15 µM.

Consider `N#Cc1ccc(C(=O)CC2CCN(CC3CC3)CC2)cc1.O=C(O)/C=C/C(=O)O`, for which the Ki in [5] is greater than 10 µM; in [2], 0.011 µM; at D(1A) dopamine receptor it was greater than 10 µM. The ED50 in assay [9] is 0.44 mg/kg; in the assay listed under Mus musculus [7] it was greater than 90 mg/kg; in the assay listed under Rattus norvegicus [10], 22.3 mg/kg; in the assay filed under Rattus norvegicus [11], 5.3 mg/kg; in the assay filed under Mus musculus [3] it was 0.8 mg/kg. This compound also had an IC50 on D(2) dopamine receptor [8] greater than 10 µM.

On to `O.O=C(CC1CCN(Cc2ccccc2)CC1)c1ccc(F)cc1.O=C(O)/C=C\C(=O)O`, for which the Ki in assay [5] turned out to be 0.02 µM; in assay [2], 0.001 µM. In addition, the ED50 in the assay listed under Mus musculus [6] worked out at 8.6 mg/kg; in the assay listed under Mus musculus [7], 18 mg/kg; in the assay listed under Rattus norvegicus [10], 2.8 mg/kg; in the assay filed under Mus musculus [3], 4.8 mg/kg. In addition, on D(2) dopamine receptor [8], the IC50 is 1.55 µM.

Regarding `Br.O=C(CC1CCN(CC2CC2)CC1)c1ccc(F)cc1`, the Ki in [5] came out at 0.015 µM; in assay [2] it was 0.01 µM. For the same compound, the ED50 in the assay filed under Mus musculus [7] stood at 15 mg/kg; in the assay listed under Rattus norvegicus [10] it was 1.8 mg/kg; in the assay filed under Mus musculus [12], 1.9 mg/kg; in the assay listed under Rattus norvegicus [11], 2.4 mg/kg; in the assay listed under Mus musculus [3], 0.35 mg/kg.

As to `Br.O=C(CC1CCN(CC2CC2)CC1)c1ccc(-c2ccccc2)cc1`, the values for the Ki in [5] and in assay [2] were 0.547 µM and 0.051 µM, respectively. Also, the ED50 was greater than 30 mg/kg in the assay listed under Mus musculus [7], 10 mg/kg in the assay filed under Rattus norvegicus [10], 8.4 mg/kg in the assay listed under Mus musculus [12] and 4.7 mg/kg in the assay listed under Mus musculus [3]. The half-maximal inhibitory concentration (IC50) on D(2) dopamine receptor [8] came out at 1.72 µM.

On to `Br.O=C(CC1CCN(CC2CC2)CC1)c1ccc(Cl)cc1`, for which the Ki in assay [5] is 0.495 µM; in assay [2] it was 0.008 µM. The ED50 was greater than 30 mg/kg in the assay listed under Mus musculus [7], 30 mg/kg in the assay filed under Rattus norvegicus [10], 14 mg/kg in the assay filed under Mus musculus [12] and 0.46 mg/kg in the assay filed under Mus musculus [3]. Further, the IC50 on D(2) dopamine receptor [8] turned out to be 2 µM.

Consider `OC(CCCN1CCN(c2ncc(F)cn2)CC1)c1ccc(F)cc1` (centres undefined) [BMY-14802], for which the Ki in [5] worked out at 0.41 µM; in assay [2], 0.174 µM. In addition, the ED50 in the assay filed under Mus musculus [7] is greater than 90 mg/kg; in the assay filed under Rattus norvegicus [10], 2.3 mg/kg; in the assay filed under Mus musculus [12] it was 45 mg/kg; in the assay listed under Mus musculus [3], 6 mg/kg. The compound also came in with an IC50 on D(2) dopamine receptor [8] of 2.43 µM.

The values are drawn from ChEMBL document CHEMBL1125363, “Novel piperidine sigma receptor ligands as potential antipsychotic drugs” (J Med Chem, 1992).
